Each structure is given as a SMILES string. Where two headings read alike, the source gives them in different places. Where only a bound is given, the exact number is not on record here.

The subject of one data set is BT-474. Description: Growth inhibition assay, BT-474. Format: cell-based. The note with it: Homo sapiens, BT-474, 72 h, read-out: GI50 (nmol/L), mean ± SD. The procedure, abridged: (§1)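 Cell lines were STR-authenticated; MCF10A lines stably express mutant HER2. Test compounds were dissolved in DMSO and added to the cells. Growth was assessed 3 days after treatment, and GI50 was derived as the mean of three independent experiments.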

A further data set has as its system NCI-N87. Description: Growth inhibition assay, NCI-N87. Format: cell-based. The conditions noted are these: Homo sapiens, NCI-N87, 72 h, read-out: GI50 (nmol/L), mean ± SD. The procedure, abridged: as §1
For a further data set, the system named is NCI-H1781. Description: Growth inhibition assay, NCI-H1781. The format is cell-based. The conditions noted are these: Homo sapiens, NCI-H1781, 72 h, read-out: GI50 (nmol/L), mean ± SD. The procedure, abridged: as §1
In the next data set the test system is MCF10A_HER2/insYVMA. Description: Growth inhibition assay, MCF10A_HER2/insYVMA. The format is cell-based. The note with it: Homo sapiens, 72 h, read-out: GI50 (nmol/L), mean ± SD. In outline: as §1
The subject of another data set is NCI-H1975. Description: Growth inhibition assay, NCI-H1975. The format is cell-based. The conditions noted are these: Homo sapiens, NCI-H1975, 72 h, read-out: GI50 (nmol/L), mean ± SD.
The test system of the next data set is NCI-H460. Description: Growth inhibition assay, NCI-H460. Format: cell-based. The conditions noted are these: Homo sapiens, NCI-H460, 72 h, read-out: GI50 (nmol/L), mean ± SD.
The conditions of data set [1]: in rodents, cited from earlier work.
A further data set concerns A-431. Kind of data set: Growth inhibition assay, A-431. Format: cell-based. The conditions noted are these: Homo sapiens, A-431, 72 h, read-out: GI50 (nmol/L), mean ± SD. The procedure, abridged:
as §1

A further data set relates to HCC827. Kind of data set: Growth inhibition assay, HCC827. Format: cell-based. The note with it: Homo sapiens, HCC827, 72 h, read-out: GI50 (nmol/L), mean ± SD.
Data set [2] concerns HER2/HER3 signaling in SK-BR-3 cell line. Kind of data set: Western blot of HER2 signaling pathway in SK-BR-3 cells. Format: cell-based.
Data set [3] deals with NCI-H1975 EGFR D770_N771insSVD. Kind of data set: Growth inhibition assay, NCI-H1975 EGFR D770_N771insSVD. The format is cell-based. The conditions noted are these: Homo sapiens, NCI-H1975, 72 h, read-out: GI50 (nmol/L), mean ± SD.
A further data set concerns NIH/3T3_EGFR vIII. Kind of data set: Growth inhibition assay, NIH/3T3_EGFR vIII. The format is cell-based. The note with it: 72 h, read-out: GI50 (nmol/L), mean ± SD.

In the case of `CN(C)C/C=C/C(=O)Nc1cc2c(Nc3ccc(F)c(Cl)c3)ncnc2cc1O[C@H]1CCOC1` [Afatinib, afatinib], the GI50 with BT-474 is 2.42 ± 2.34 nmol/L; with NCI-N87, 1.47 ± 0.81 nmol/L; in the data set on NCI-H1781, 13.8 ± 8.7 nmol/L; with MCF10A_HER2/insYVMA, 102 ± 17 nmol/L; with NCI-H1975 it was 108 ± 40 nmol/L; in the data set on NCI-H460, > 1000 nmol/L. For the same compound, the GI50 with A-431 was 9.33 ± 0.72 nmol/L. Besides, in data set [1] (no reference given), the “Kp,uu,brain” value is 0.0062.
Consider `CS(=O)(=O)CCNCc1ccc(-c2ccc3ncnc(Nc4ccc(OCc5cccc(F)c5)c(Cl)c4)c3c2)o1` [Lapatinib], for which the GI50 is 16.7 ± 10 nmol/L in the data set on NCI-N87; 576 ± 282 nmol/L in the data set with NCI-H1781; 679 ± 211 nmol/L in the data set with HCC827; > 1000 nmol/L with MCF10A_HER2/insYVMA; > 1000 nmol/L in the data set on NCI-H1975; > 1000 nmol/L with NCI-H460. Moreover, the results for the GI50 (in data set [3]; in the data set on A-431; in the data set with NIH/3T3_EGFR vIII) were > 1000 nmol/L, 424 ± 29 nmol/L and > 1000 nmol/L, respectively. Moreover, the “phosphorylation of HER2, HER3, and their downstream proteins” value in [2] is “inhibited”. Besides, the “phosphorylation of HER3 and its downstream targets, AKT and ERK, at 48 h” value in [2] is reported as “increased”.
On to `CCOc1cc2ncc(C#N)c(Nc3ccc(OCc4ccccn4)c(Cl)c3)c2cc1NC(=O)/C=C/CN(C)C` [Neratinib, neratinib], for which the GI50 is 1.03 ± 0.69 nmol/L with BT-474; 0.946 ± 0.771 nmol/L with NCI-N87; 15.4 ± 5.9 nmol/L in the data set with NCI-H1781; 292 ± 187 nmol/L with HCC827; 84.3 ± 9 nmol/L with MCF10A_HER2/insYVMA; 236 ± 147 nmol/L in the data set with NCI-H1975. In addition, the GI50 in the data set on NCI-H460 came out at 860 ± 67 nmol/L; in [3], 130 ± 60 nmol/L; in the data set with A-431, 35.8 ± 9.7 nmol/L; in the data set with NIH/3T3_EGFR vIII, 114 ± 72 nmol/L.
`C=CC(=O)Nc1cc(Nc2nccc(-c3cn(C)c4ccccc34)n2)c(OC)cc1N(C)CCN(C)C` [Osimertinib, osimertinib]: the GI50 in the data set with BT-474 was 15.4 ± 12 nmol/L; in the data set on NCI-N87, 13.5 ± 8.3 nmol/L; in the data set with NCI-H1781, 82 ± 10 nmol/L; with HCC827 it was 13.6 ± 10 nmol/L; with MCF10A_HER2/insYVMA, > 1000 nmol/L; in the data set on NCI-H1975, […]. Moreover, the GI50 in the data set with NCI-H460 is > 1000 nmol/L; in data set [3], 154 ± 55 nmol/L; with A-431, […]; in the data set on NIH/3T3_EGFR vIII, 253 ± 56 nmol/L. The “Kp,uu,brain” value in [1] is listed as “approximately 0.21”.
